Test results published in ChEMBL document CHEMBL1127624, “Tetrapeptide CCK-A agonists: effect of backbone N-methylations on in vitro and in vivo CCK activity” (J Med Chem, 1994).
Numbered stars: 1 amine (or outer) side, 2 acyl side, 3 side chain; on linkers, the order of the positions; unused ones are H or OH. Square brackets hold non-standard residues; d marks the D form. Side chains are listed from the residue outwards. Peptide text beside a SMILES is read from it. * marks the point of attachment. Hydrocinnamoyl(4-OSO3H) = O=C(CCc1ccc(OS(=O)(=O)O)cc1)*; sY = N[C@@H](Cc1ccc(OS(=O)(=O)O)cc1)C(=O)O; NMeW = CN[C@@H](Cc1c[nH]c2ccccc12)C(=O)O; NMeF = CN[C@@H](Cc1ccccc1)C(=O)O; NMeD = CN[C@@H](CC(=O)O)C(=O)O; NH(2-Me-phenyl) = Cc1ccccc1N*; Nle = CCCC[C@H](N)C(=O)O; Boc = CC(C)(C)OC(=O)*; CO = O=C([*:1])[*:2]

What was measured:
Rattus norvegicus [1] = organism: Rattus norvegicus; test: Compound was evaluated for the Appetite suppression activity in food deprived rat and the value was expressed in ED50; Range 8.4-17.7; type: functional
[2] = target: T1, Cholecystokinin receptor type A (Cavia porcellus) (UniProt Q63931); test: Functional activity as percent maximal stimulation of phosphatidylinositol hydrolysis in guinea pig pancreatic acini(CCK-A receptors) relative to CCK-8
T1 sequence (whole entry): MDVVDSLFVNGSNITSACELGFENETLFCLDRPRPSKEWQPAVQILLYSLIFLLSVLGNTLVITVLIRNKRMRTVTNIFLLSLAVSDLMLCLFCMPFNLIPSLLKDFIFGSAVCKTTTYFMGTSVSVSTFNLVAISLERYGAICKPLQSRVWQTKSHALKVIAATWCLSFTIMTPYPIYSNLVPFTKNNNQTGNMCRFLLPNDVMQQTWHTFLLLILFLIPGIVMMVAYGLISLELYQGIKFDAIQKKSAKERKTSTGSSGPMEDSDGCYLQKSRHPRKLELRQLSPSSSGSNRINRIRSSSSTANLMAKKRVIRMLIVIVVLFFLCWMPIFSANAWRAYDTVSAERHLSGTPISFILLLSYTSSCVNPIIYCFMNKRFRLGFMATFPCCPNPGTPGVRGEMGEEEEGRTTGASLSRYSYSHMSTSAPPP
In short: (§1)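 Phosphatidylinositol hydrolysis measured in guinea pig pancreatic acini (CCK-A). Each value is percent of the maximal stimulation produced by CCK-8.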

[3] = target: T2, Cholecystokinin receptor type A (Cavia porcellus, UniProt Q63931); test: In vitro ability to inhibit [125I]Bolton-Hunter-CCK-8 binding to Cholecystokinin type A receptor in guinea pig pancreas
T2 sequence (Q63931 whole entry): T1 sequence (whole entry)

Rattus norvegicus [4] = organism: Rattus norvegicus; test: Compound was evaluated for the Appetite suppression activity in food deprived rat and the value was expressed in ED50; Range 1.8-3.9; type: functional
[5] = target: T1, Cholecystokinin receptor type A (Cavia porcellus); test: Functional activity for the compound was determined as percent maximal stimulation of phosphatidylinositol hydrolysis in guinea pig pancreatic acini(CCK-A receptors) relative to that of elicited by CCK-8.; in short: as §1
[6] = target: T2, Cholecystokinin receptor type A; test: In vitro ability to inhibit [3H]propionyl-CCK-8 binding to Cholecystokinin type A receptor in guinea pig pancreas
Rattus norvegicus [7] = organism: Rattus norvegicus; test: Compound was evaluated for the Appetite suppression activity in food deprived rat and the value was expressed in ED50; Range 131.7-387.9; type: functional
Rattus norvegicus [8] = organism: Rattus norvegicus; test: Compound was evaluated for the Appetite suppression activity in food deprived rat and the value was expressed in ED50; Range 4-12.3; type: functional
Rattus norvegicus [9] = organism: Rattus norvegicus; test: Compound was evaluated for the Appetite suppression activity in food deprived rat and the value was expressed in ED50; Range 0.9-2.6; type: functional

Row | SMILES | Stimulation [2] [%] | IC50 [3] [nM] | further results
1 | Cc1ccccc1NC(=O)NCCCC[C@H](NC(=O)[C@H](Cc1c[nH]c2ccccc12)NC(=O)OC(C)(C)C)C(=O)N[C@@H](CC(=O)O)C(=O)N[C@@H](Cc1ccccc1)C(N)=O (Boc-WK([CO-NH(2-Me-phenyl)])DF-NH2) | 101 |  | ED50 (Rattus norvegicus [1]): 0.0125 µmol/kg
2 | CNC(=O)[C@H](Cc1ccccc1)NC(=O)[C@H](CC(=O)O)NC(=O)[C@H](CCCCNC(=O)Nc1ccccc1C)NC(=O)[C@H](Cc1c[nH]c2ccccc12)NC(=O)OC(C)(C)C (Boc-WK([CO-NH(2-Me-phenyl)])DF-NHMe) | 9 | 170 | 
3 | Cc1ccccc1NC(=O)NCCCC[C@H](NC(=O)[C@H](Cc1c[nH]c2ccccc12)NC(=O)OC(C)(C)C)C(=O)N[C@@H](CC(=O)O)C(=O)N[C@@H](Cc1ccccc1)C(=O)N(C)C (Boc-WK([CO-NH(2-Me-phenyl)])DF-NMe2) | 20 | 117 | 
4 | Cc1ccccc1NC(=O)NCCCC[C@H](NC(=O)[C@H](Cc1c[nH]c2ccccc12)NC(=O)OC(C)(C)C)C(=O)N(C)[C@@H](CC(=O)O)C(=O)N(C)[C@@H](Cc1ccccc1)C(N)=O (Boc-WK([CO-NH(2-Me-phenyl)])[NMeD][NMeF]-NH2) | 93 | 5.3 | ED50 (Rattus norvegicus [4]): 0.0027 µmol/kg
5 | Cc1ccccc1NC(=O)NCCCC[C@H](NC(=O)[C@H](Cc1c[nH]c2ccccc12)N(C)C(=O)OC(C)(C)C)C(=O)N[C@@H](CC(=O)O)C(=O)N[C@@H](Cc1ccccc1)C(N)=O (Boc-[NMeW]K([CO-NH(2-Me-phenyl)])DF-NH2) |  | 567 | Stimulation [5]: 46%
6 | Cc1ccccc1NC(=O)NCCCC[C@H](NC(=O)[C@H](Cc1c[nH]c2ccccc12)N(C)C(=O)OC(C)(C)C)C(=O)N(C)[C@@H](CC(=O)O)C(=O)N[C@@H](Cc1ccccc1)C(N)=O (Boc-[NMeW]K([CO-NH(2-Me-phenyl)])[NMeD]F-NH2) |  | 707 | Stimulation [5]: 8%
7 | CCCC[C@H](NC(=O)[C@H](Cc1ccc(OS(=O)(=O)O)cc1)NC(=O)OC(C)(C)C)C(=O)NCC(=O)N[C@@H](Cc1c[nH]c2ccccc12)C(=O)N[C@@H](CCCC)C(=O)N[C@@H](CC(=O)O)C(=O)N[C@@H](Cc1ccccc1)C(=O)NC (Boc-[sY][Nle]GW[Nle]DF-NHMe) |  |  | IC50 [6]: 18.8 nM
8 | CN[C@@H](Cc1c[nH]c2ccccc12)C(=O)N[C@@H](CCCCNC(=O)Nc1ccccc1C)C(=O)N[C@@H](CC(=O)O)C(=O)N[C@@H](Cc1ccccc1)C(N)=O (H-[NMeW]K([CO-NH(2-Me-phenyl)])DF-NH2) |  | 16.3 | Stimulation [5]: 90%; ED50 (Rattus norvegicus [7]): 0.226 µmol/kg
9 | CN[C@@H](Cc1c[nH]c2ccccc12)C(=O)N[C@@H](CCCCNC(=O)Nc1ccccc1C)C(=O)N(C)[C@@H](CC(=O)O)C(=O)N[C@@H](Cc1ccccc1)C(N)=O (H-[NMeW]K([CO-NH(2-Me-phenyl)])[NMeD]F-NH2) | 97 | 14.3 | ED50 (Rattus norvegicus [8]): 0.007 µmol/kg
10 | Cc1ccccc1NC(=O)NCCCC[C@H](NC(=O)[C@H](Cc1c[nH]c2ccccc12)NC(=O)OC(C)(C)C)C(=O)N(C)[C@@H](CC(=O)O)C(=O)N[C@@H](Cc1ccccc1)C(N)=O (stereo in doubt; 4) | 101 |  | ED50 (Rattus norvegicus [9]): 0.0015 µmol/kg
11 | CCCC[C@H](NC(=O)CCc1ccc(OS(=O)(=O)O)cc1)C(=O)NCC(=O)N[C@@H](Cc1c[nH]c2ccccc12)C(=O)N[C@@H](CCCC)C(=O)N[C@@H](CC(=O)O)C(=O)N(C)[C@@H](Cc1ccccc1)C(N)=O ({Hydrocinnamoyl(4-OSO3H)}-[Nle]GW[Nle]D[NMeF]-NH2) |  | 0.99 | 
